Molecules are shown by their SMILES. Active and inactive are the calls of the source. The calls are words filed in the database; no cut-off is given here.

The target of data set [1] is T1, P2Y purinoceptor 2 (Homo sapiens, UniProt P41231). Kind of data set: Antagonist activity at human P2Y2 receptor expressed in human 1321N1 cells assessed as inhibition of UTP-induced intracellular calcium mobilization by FLUOstar plate reader. The format is functional, cell-based. In a few lines: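 Fura-2 AM-loaded astrocytoma cells expressing human P2Y2 receptor. Compound is tested at 0.1, 0.3, 1, 3, 10, 30 and 100 μM. The read-out is inhibition of UTP-induced intracellular calcium mobilization.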
T1 sequence (P41231 whole entry): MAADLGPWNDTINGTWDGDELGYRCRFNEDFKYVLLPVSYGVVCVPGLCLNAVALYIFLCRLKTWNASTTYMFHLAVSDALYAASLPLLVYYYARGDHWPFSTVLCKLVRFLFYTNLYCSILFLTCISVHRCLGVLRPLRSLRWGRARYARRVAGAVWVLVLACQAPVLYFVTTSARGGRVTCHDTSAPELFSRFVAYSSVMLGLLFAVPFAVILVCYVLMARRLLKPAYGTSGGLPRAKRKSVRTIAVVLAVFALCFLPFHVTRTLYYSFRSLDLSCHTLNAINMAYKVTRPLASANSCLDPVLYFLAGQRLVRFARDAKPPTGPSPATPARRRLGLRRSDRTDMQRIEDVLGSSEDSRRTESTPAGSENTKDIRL
For orientation: A change in cytosolic calcium serves as a functional read-out for many receptors and channels.

In data set [2] the target is T2, P2Y purinoceptor 4 (Homo sapiens, UniProt P51582). Description: Antagonist activity at human P2Y4 receptor expressed in human 1321N1 cells assessed as inhibition of UTP-induced intracellular calcium mobilization by FLUOstar plate reader. Type of data set: functional, cell-based.
T2 sequence (P51582 whole entry): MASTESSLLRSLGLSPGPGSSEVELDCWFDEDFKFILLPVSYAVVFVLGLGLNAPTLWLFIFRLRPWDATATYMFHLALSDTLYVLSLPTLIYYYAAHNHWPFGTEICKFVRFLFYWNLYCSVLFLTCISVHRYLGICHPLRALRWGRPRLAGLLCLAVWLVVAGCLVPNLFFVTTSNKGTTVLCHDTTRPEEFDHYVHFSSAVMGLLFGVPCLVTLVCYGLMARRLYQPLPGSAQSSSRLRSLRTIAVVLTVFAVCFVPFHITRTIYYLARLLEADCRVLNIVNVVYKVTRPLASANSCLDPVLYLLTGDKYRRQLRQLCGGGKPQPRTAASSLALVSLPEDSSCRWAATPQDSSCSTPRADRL
The target in the next data set is P2Y purinoceptor 6 (Rattus norvegicus, UniProt Q63371). Kind of data set: Antagonist activity at rat P2Y6 receptor expressed in human 1321N1 cells assessed as inhibition of UDP-induced intracellular calcium mobilization by NOVOstar plate reader.
Sequence of P2Y purinoceptor 6 (Q63371 whole entry): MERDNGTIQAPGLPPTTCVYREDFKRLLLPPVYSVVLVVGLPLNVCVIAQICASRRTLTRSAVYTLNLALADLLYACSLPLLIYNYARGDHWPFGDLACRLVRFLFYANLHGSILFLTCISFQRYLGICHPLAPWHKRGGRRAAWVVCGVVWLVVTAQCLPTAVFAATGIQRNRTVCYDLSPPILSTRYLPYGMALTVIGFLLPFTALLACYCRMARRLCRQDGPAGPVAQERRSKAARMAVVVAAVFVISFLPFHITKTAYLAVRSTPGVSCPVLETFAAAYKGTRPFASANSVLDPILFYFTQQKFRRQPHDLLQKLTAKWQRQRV
Data set [3] has as its target T3, Ectonucleoside triphosphate diphosphohydrolase 8 (Homo sapiens, UniProt Q5MY95).
T3 sequence (Q5MY95 whole entry): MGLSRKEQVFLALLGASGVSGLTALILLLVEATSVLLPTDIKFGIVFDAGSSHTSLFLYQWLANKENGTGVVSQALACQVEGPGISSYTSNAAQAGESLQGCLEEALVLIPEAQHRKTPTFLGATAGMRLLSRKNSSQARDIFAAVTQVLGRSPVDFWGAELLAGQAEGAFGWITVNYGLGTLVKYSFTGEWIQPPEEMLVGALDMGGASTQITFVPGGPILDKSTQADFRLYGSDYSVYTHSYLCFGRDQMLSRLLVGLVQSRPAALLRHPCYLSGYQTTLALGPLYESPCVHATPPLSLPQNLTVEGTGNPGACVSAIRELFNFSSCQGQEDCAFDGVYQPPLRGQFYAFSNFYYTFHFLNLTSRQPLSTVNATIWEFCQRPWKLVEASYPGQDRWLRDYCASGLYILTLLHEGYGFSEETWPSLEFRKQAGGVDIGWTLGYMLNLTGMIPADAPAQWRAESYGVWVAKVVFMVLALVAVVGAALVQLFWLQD
Kind of data set: Inhibition of human NTPDase 8 expressed in COS7 cells. Type of data set: cell-based, COS-7. A digest of the protocol:
(§1)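 NTPDase2 membranes come from stably transfected HEK 293 cells; NTPDase3 and NTPDase8 are transiently expressed in COS-7 cells as crude protein extracts. Buffer is 140 mM NaCl, 5 mM KCl, 1 mM MgCl2, 2 mM CaCl2, 10 mM HEPES pH 7.4, with 400 μM ATP, 37 °C, 10 min, stopped at 99 °C. Products are read by capillary electrophoresis (UV 210 nm, UMP internal standard).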

The target in data set [4] is T2, P2Y purinoceptor 4. Description: Antagonist activity at human P2Y4 receptor expressed in human 1321N1 cells assessed as inhibition of UTP-induced intracellular calcium mobilization at 100 uM by FLUOstar plate reader. The format is functional, cell-based. In a few lines: (§2)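 Human 1321N1 astrocytoma cells express human P2Y2 or P2Y4, or rat P2Y6. Cells are loaded with Fura-2 AM and preincubated with compound at 100 μM. Inhibition of agonist-induced intracellular calcium release is read as Fura-2 fluorescence. The agonist is UTP for P2Y2 and P2Y4, and UDP for P2Y6.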

Data set [5] in a line: Inhibition of rat NTPDase 3.
The target in data set [6] is P2Y purinoceptor 6 (Rattus norvegicus) (UniProt Q63371). Description: Antagonist activity at rat P2Y6 receptor expressed in human 1321N1 cells assessed as inhibition of UDP-induced intracellular calcium mobilization by NOVOstar plate reader.
Sequence of P2Y purinoceptor 6 (Rattus norvegicus) (Q63371 whole entry): as the sequence (Q63371 whole entry) above
In data set [7] the target is T4, Ectonucleoside triphosphate diphosphohydrolase 8 (Homo sapiens) (UniProt Q5MY95).
T4 sequence (whole entry): T3 sequence (Q5MY95 whole entry)
Kind of data set: Inhibition of human NTPDase 8 expressed in COS7 cells at 1mM. Type of data set: cell-based. To be noted: COS-7. A digest of the protocol: (§3)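 Transiently transfected COS-7 cell protein extract expressing human enzyme. 1 mM test compound with 400 μM ATP in HEPES 10 mM pH 7.4 buffer (NaCl, KCl, 1 mM MgCl2, 2 mM CaCl2), 37 °C for 10 min. Stopped at 99 °C for 5 min. Products measured by capillary electrophoresis, UV 210 nm, with UMP internal standard. Triplicates in two experiments; empty-pcDNA3 membrane control.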

Data set [8] addresses T1, P2Y purinoceptor 2. Kind of data set: Antagonist activity at human P2Y2 receptor expressed in human 1321N1 cells assessed as inhibition of UTP-induced intracellular calcium mobilization at 100 uM by FLUOstar plate reader. The format is functional, cell-based. In a few lines:
as §2

For data set [9], the target named is T2, P2Y purinoceptor 4. Description: Antagonist activity at human P2Y4 receptor expressed in human 1321N1 cells assessed as inhibition of UTP-induced receptor activation at 100 uM relative to UTP. Type of data set: functional, cell-based. Also noted: scale not given: the % may be the effect or the level left. In a few lines: as §2
Data set [10] deals with P2Y purinoceptor 6 (Rattus norvegicus) (UniProt Q63371). Kind of data set: Antagonist activity at rat P2Y6 receptor expressed in human 1321N1 cells assessed as inhibition of UDP-induced receptor activation at 100 uM relative to UDP. Type of data set: functional, cell-based. The arrangement: scale not given: the % may be the effect or the level left. In a few lines:
as §2

The nature of data set [11]: Chemical stability in 0.001 N aqueous sodium hydroxide at pH 11 by LC-MS analysis. Type of data set: physicochemical. The note with it: buffer. A digest of the protocol: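 Compound from a 2 mM aqueous stock (20 mM NH4OAc) is diluted 10 μL into 990 μL of 0.001 N NaOH (pH 11). It is incubated 2 or 24 h at 37 °C and analysed by C18 LC–ESI-MS, with detection limit about 0.1 μg/mL.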

In data set [12] the target is P2Y purinoceptor 6 (Rattus norvegicus) (UniProt Q63371). Kind of data set: Antagonist activity at rat P2Y6 receptor expressed in human 1321N1 cells assessed as inhibition of UDP-induced intracellular calcium mobilization at 100 uM by NOVOstar plate reader. Type of data set: functional, cell-based. In a few lines:
as §2

The nature of data set [13]: Stability in simulated artificial gastric juice after 24 hrs by LC-MS analysis. The format is physicochemical. To be noted: simulated gi fluid.
In data set [14] the target is T1, P2Y purinoceptor 2. Description: Antagonist activity at human P2Y2 receptor expressed in human 1321N1 cells assessed as inhibition of UTP and ATP-induced receptor activation at 100 uM relative to UTP. Type of data set: functional, cell-based. The arrangement: scale not given: the % may be the effect or the level left. In a few lines:
as §2

In data set [15] the target is T5, Ectonucleoside triphosphate diphosphohydrolase 3 (Homo sapiens) (UniProt O75355).
T5 sequence (whole entry): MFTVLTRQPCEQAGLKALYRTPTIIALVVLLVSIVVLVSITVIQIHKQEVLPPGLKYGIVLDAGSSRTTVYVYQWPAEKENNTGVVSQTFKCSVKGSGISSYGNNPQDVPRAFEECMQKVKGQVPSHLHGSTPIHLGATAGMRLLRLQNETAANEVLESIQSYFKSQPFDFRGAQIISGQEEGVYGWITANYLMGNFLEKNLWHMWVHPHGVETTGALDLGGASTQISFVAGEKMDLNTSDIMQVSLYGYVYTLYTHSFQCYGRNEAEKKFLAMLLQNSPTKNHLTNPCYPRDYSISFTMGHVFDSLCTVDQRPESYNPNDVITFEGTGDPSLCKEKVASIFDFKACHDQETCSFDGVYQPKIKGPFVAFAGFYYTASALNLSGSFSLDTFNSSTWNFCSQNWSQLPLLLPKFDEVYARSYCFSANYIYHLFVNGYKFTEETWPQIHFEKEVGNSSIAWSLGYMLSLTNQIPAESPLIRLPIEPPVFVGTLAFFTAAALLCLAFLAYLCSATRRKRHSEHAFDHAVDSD
Kind of data set: Inhibition of human NTPDase 3 expressed in COS7 cells at 1mM. The format is cell-based. To be noted: COS-7. In a few lines: as §1

A short description of data set [16]: Metabolic stability in rat liver microsomes after 24 hrs by LC-MS analysis. The note with it: read-out: Stability. The format is ADME, Microsome. On the technique in general: Liver microsomes are a subcellular fraction often used to study metabolism.
Data set [17] has as its target T6, Ectonucleoside triphosphate diphosphohydrolase 2 (Homo sapiens, UniProt Q9Y5L3).
T6 sequence (Q9Y5L3 whole entry): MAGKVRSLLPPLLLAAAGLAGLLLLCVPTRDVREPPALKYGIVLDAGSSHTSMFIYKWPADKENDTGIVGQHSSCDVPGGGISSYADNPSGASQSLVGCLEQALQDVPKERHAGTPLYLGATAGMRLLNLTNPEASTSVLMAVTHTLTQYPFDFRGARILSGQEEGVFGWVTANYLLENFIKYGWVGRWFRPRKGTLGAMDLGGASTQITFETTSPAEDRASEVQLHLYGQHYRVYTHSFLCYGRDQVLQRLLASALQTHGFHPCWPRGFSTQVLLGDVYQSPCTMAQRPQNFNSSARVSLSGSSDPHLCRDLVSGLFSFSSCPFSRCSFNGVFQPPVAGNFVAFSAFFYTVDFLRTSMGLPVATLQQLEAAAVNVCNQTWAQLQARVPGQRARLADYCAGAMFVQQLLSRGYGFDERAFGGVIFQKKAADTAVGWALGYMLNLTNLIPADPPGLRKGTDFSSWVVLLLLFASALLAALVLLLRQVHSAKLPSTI
Kind of data set: Inhibition of human NTPDase 2 expressed in HEK293 cells assessed as residual activity by capillary electrophoresis. Type of data set: cell-based. In a few lines:
as §1

The target in data set [18] is T7, Ectonucleoside triphosphate diphosphohydrolase 1 (Homo sapiens) (UniProt P49961).
T7 sequence (whole entry): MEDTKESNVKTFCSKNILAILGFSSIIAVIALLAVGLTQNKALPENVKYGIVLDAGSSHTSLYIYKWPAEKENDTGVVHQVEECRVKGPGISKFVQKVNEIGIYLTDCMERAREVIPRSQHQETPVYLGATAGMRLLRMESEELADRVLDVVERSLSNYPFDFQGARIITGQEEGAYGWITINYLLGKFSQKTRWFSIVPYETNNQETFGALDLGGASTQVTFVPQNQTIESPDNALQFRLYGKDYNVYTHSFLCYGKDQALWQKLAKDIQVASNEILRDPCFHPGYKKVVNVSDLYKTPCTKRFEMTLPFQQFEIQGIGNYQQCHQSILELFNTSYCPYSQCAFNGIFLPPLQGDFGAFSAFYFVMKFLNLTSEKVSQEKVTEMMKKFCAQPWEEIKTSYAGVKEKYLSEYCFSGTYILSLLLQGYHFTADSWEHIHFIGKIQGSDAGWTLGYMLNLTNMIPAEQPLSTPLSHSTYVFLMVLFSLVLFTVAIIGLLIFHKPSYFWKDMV
Kind of data set: Inhibition of human NTPDase 1 expressed in COS7 cells at 1mM. Type of data set: cell-based. To be noted: COS-7. A digest of the protocol: as §3

As usually defined, the IC50 is the point on the concentration scale where inhibition reaches its midpoint. A word on the Ki: it is a dissociation constant, usually derived from enzyme kinetics or from competition with a known ligand. In the case of `Nc1c(S(=O)(=O)O)cc(Nc2ccc(Nc3nc(Cl)nc(Nc4cccc(S(=O)(=O)O)c4)n3)c(S(=O)(=O)O)c2)c2c1C(=O)c1ccccc1C2=O` [RB 2], the IC50 came out at 12 µM on P2Y purinoceptor 2 [1], 5.75 µM at P2Y purinoceptor 4 [2] and 4.34 µM on P2Y purinoceptor 6. In data set [3], the Ki was > 100 µM.
On to `Cc1ccc(C(=O)Nc2ccc(S(=O)(=O)O)c3cc(S(=O)(=O)O)cc(S(=O)(=O)O)c23)cc1NC(=O)c1cccc(NC(=O)Nc2cccc(C(=O)Nc3cc(C(=O)Nc4ccc(S(=O)(=O)O)c5cc(S(=O)(=O)O)cc(S(=O)(=O)O)c45)ccc3C)c2)c1` [SURAMIN], for which, on P2Y purinoceptor 4 [4], the result was inactive. For the same molecule, the Ki in data set [5] was 12.7 µM; in data set [3], > 100 µM. The concentration for half-maximal inhibition (IC50) on P2Y purinoceptor 2 [1] was 50 µM; in data set [6], 27 µM.
Broadly, the inhibition is the relative decrease from the control value, in per cent. Consider `CCOP(=O)(Cc1ccc(NC(=O)CCNC(=O)[C@H]2O[C@@H](n3ccc(=O)[nH]c3=O)[C@H](O)[C@@H]2O)cc1)OCC`, for which the inhibition at P2Y purinoceptor 4 [4] is 14%; in data set [7] it was 0%; at P2Y purinoceptor 2 [8], 10%; in data set [12], 7%; in [15], 40%. The Activity was -6% at P2Y purinoceptor 4 [9]; -5% in [10]; “Active” in [11]; “Active” in data set [13]; 14% on P2Y purinoceptor 2 [14]. In addition, the remaining at 24 h in [16] is > 95%.
Consider `CCOP(=O)(Cc1ccc(NC(=O)CNC(=O)[C@H]2O[C@@H](n3ccc(=O)[nH]c3=O)[C@H](O)[C@@H]2O)cc1)OCC`, for which the inhibition on P2Y purinoceptor 4 [4] was 4%; in [7], 0%; at P2Y purinoceptor 2 [8], 22%; in data set [12], -10%; in [18], 50%; in [15], 0%. The Activity at P2Y purinoceptor 4 [9] was -42%; in [10] it was -7%; on P2Y purinoceptor 2 [14], -21%. Moreover, in [17], the IC50 came to 42 µM. Further, the Stability entry in data set [11] and in [13] was “Stable” each time. Further, in data set [16], the remaining at 24 h was > 95%.

Source of the values: ChEMBL document CHEMBL1155882, “Selective nucleoside triphosphate diphosphohydrolase-2 (NTPDase2) inhibitors: nucleotide mimetics derived from uridine-5'-carboxamide” (J Med Chem, 2008).
